Assay [1] in a line: reduced viability of SK-BR-3 breast cancer cells – cell-based, 24 h, human, pilot screen (AID 572;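 active = viability at or below 10% of carrier control in both of two separate runs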;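 also: compound exposure lasted between 18 and 24 h rather than exactly 24 h; 100% = carrier-treated control wells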). As to conditions: SK-BR-3 viability, CellTiter-Glo luminescence, at 10 µM, stronger effect = lower value. A general note: In ATP-based viability assays light output follows the ATP content of the culture.
Assay [2] is described as follows: HUVEC growth inhibition – cell-based, human, primary screen (AID 575;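 active = viability at or below 30% in both replicate assays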;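 also: 100% = median of untreated cell wells with 0.1% DMSO on each plate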). Particulars: HUVEC proliferation, CellTiter-Glo luminescence, 72 h; at 10 µM; stronger effect = lower value. The gist of the method:
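Assay system: primary human umbilical vein endothelial cells / Buffer or medium: endothelial basal medium with 2% FBS plus growth supplements / Compound dosing: one dose, 10 µM final, 0.1% DMSO / Timing: 72 h treatment at 37 °C / Signal: CTG luminescence / Benchmarks: 32 DMSO-only cell-control wells (high), 32 MePR drug-control wells (low) per plate / Plate: collagen-coated 384-well format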

Assay [3] in a line: H69AR cell proliferation blockers – human, duplicate replicates, primary screen (AID 580).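 Also: 100% = mean luminescence of untreated wells and 0% = no signal.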 Particulars: H69AR lung tumor cells viability, ATP luminescence, 72 h; at 10 µM; stronger effect = lower value.
The nature of assay [4]: MRP1 drug-resistance reversers in H69AR cells – cell-based, doxorubicin co-treatment, pilot screen (AID 601;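 active = viability loss from added drug above about 55%, and viability with drug at most 40%, in both replicates, limit read from the data, passing the limit was not always enough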). As to conditions: CellTiter-Glo, 72 h, at 10 µM; for differential viability (reversal): stronger effect = higher value.
Assay [5] is described as follows: yeast transport mutant growth inhibition pilot in 384-well plates, post-Golgi transport modulator project (AID 636; in the data active = inhibition above about 31%). As to conditions: absorbance 615 nm, about 18 h, stronger effect = higher value.
The nature of assay [6]: growth suppression of yeast trafficking mutant, preliminary HTS, modulators of trafficking downstream of Golgi apparatus project, 1536-format plate, OD 615 nm (AID 637; in the data active = inhibition above about 30%). Particulars: yeast transport mutant growth, absorbance 615 nm, 18 h; stronger effect = higher value.
[7] abbreviates: H69AR cells + 2 uM doxorubicin, measured here: viability with 2 uM doxorubicin, stronger effect = lower value.
[8] abbreviates: H69AR cells, compound alone cytotoxicity.

The text below walks through data of PubChem BioAssay.

Calls of active or inactive are those of the source.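 The calls were made as follows, unless noted: active = viability at or under a set limit in both replicates, limit being median viability minus 3 SD (cut at about 48% in these data, passing the limit was not always enough); inconclusive = at or under the limit in just one replicate; inactive = at or above the limit in both replicates.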

Usually viability stands for a read-out of living cells in per cent, often relative to untreated cells. The inhibition is the change of the read-out against control, counted positive when it falls.

As to `COc1ccccc1CNC(=O)C(C)NS(=O)(=O)c1ccccc1` (configuration not stated), the viability in assay [1] is 113% (inactive); in assay [2] it was 106% (inactive); in assay [3] it was 87.1% (inactive); in assay [4] (setting [7]), 98.1%; in assay [4] (setting [8]), 87.1%. The differential viability (reversal) in assay [4] (H69AR cells + 2 uM doxorubicin) was -11% (inactive). In addition, the figures for the inhibition in assay [5] and in assay [6] were -7.4% (inactive) and -0.73% (inactive), respectively.

Turning to `CCOC(=O)c1ccccc1NC1CC(=O)N(c2ccccc2C)C1=O` (configuration not stated), the viability is 98% (inactive) in assay [1]; 101% (inactive) in assay [2]; 98.4% (inactive) in assay [3]; 89.6% in assay [4] (setting [7]); 98.4% in assay [4] (setting [8]). The differential viability (reversal) in assay [4] (H69AR cells + 2 uM doxorubicin) was 8.82% (inactive). Also, the inhibition in assay [5] was -2.13% (inactive); in assay [6], -6.73% (inactive).

Consider `Cn1c(Cc2ccccc2)nnc1SCC(=O)N1CCOCC1`, for which the viability is 91% (inactive) in assay [1]; 95.6% (inactive) in assay [2]; 101% (inactive) in assay [3]; 94.8% in assay [4] (setting [7]); 101% in assay [4] (setting [8]). Also, the differential viability (reversal) in assay [4] (H69AR cells + 2 uM doxorubicin) was 6.17% (inactive). Further, the inhibition in assay [5] was -1.08% (inactive); in assay [6], 28.7% (inactive).

Consider `O=C(Nc1ccc(Cl)cc1C(=O)O)c1ccc2c(c1)C(=O)N(Cc1ccco1)C2=O`, for which the viability is 72% (inactive) in assay [1]; 86.6% (inactive) in assay [2]; 93.3% (inactive) in assay [3]; 84.7% in assay [4] (setting [7]); 93.3% in assay [4] (setting [8]). Also, the differential viability (reversal) in assay [4] (H69AR cells + 2 uM doxorubicin) is 8.62% (inactive). Also, the inhibition is -8.49% (inactive) in assay [5] and 0.48% (inactive) in assay [6].

Regarding `COc1ccc(OC)c(NC(=O)CS(=O)(=O)c2ccccc2)c1`, the viability is 124% (inactive) in assay [1]; 94.7% (inactive) in assay [2]; 86.3% (inactive) in assay [3]; 93.7% in assay [4] (setting [7]); 86.3% in assay [4] (setting [8]). In addition, the differential viability (reversal) in assay [4] (H69AR cells + 2 uM doxorubicin) was -7.39% (inactive). The inhibition was -6.3% (inactive) in assay [5] and 0.91% (inactive) in assay [6].

Turning to `COc1ccc2cc(C#N)c(N3CCN(Cc4nnnn4CCC(C)C)CC3)nc2c1`, the viability in assay [1] is 89% (inactive); in assay [2] it was 64.5% (inactive); in assay [3] it was 79.4% (inactive); in assay [4] (setting [7]) it was 71.2%; in assay [4] (setting [8]), 79.4%. In assay [4] (H69AR cells + 2 uM doxorubicin), the differential viability (reversal) was 8.18% (inactive). Also, the inhibition in assay [5] was -2.93% (inactive); in assay [6], 2.73% (inactive).

On to `CN1CC=C2C(C#N)=C(N)C(C#N)(C#N)C(Cc3ccccc3)C2C1` (configuration not stated), for which the viability in assay [1] was 85% (inactive); in assay [2] it was 69% (inactive); in assay [3], 84.6% (inactive); in assay [4] (setting [7]) it was 87.5%; in assay [4] (setting [8]), 84.6%. For the same compound, the differential viability (reversal) in assay [4] (H69AR cells + 2 uM doxorubicin) is -2.88% (inactive). The values for the inhibition in assay [5] and in assay [6] were -8.22% (inactive) and -7.26% (inactive), respectively.

In the case of `Cc1nc(NC(=O)c2ccccc2)sc1-c1csc(NCc2ccco2)n1`, the viability in assay [1] was 82% (inactive); in assay [2], 89% (inactive); in assay [3] it was 20.2% (active); in assay [4] (setting [7]), 62.7%; in assay [4] (setting [8]), 20.2%. Also, the differential viability (reversal) in assay [4] (H69AR cells + 2 uM doxorubicin) is -42.5% (inactive). Further, the inhibition is 34.6% (active) in assay [5] and 9.27% (inactive) in assay [6].

Consider `COc1ccc(CCN(C)CCCC(C#N)(c2cc(OC)c(OC)c(OC)c2)C(C)C)cc1OC` (configuration not stated), for which the viability is 85% (inactive) in assay [1]; 64.6% (inactive) in assay [2]; 95.6% (inactive) in assay [3]; 101% in assay [4] (setting [7]); 95.6% in assay [4] (setting [8]). Besides, the differential viability (reversal) in assay [4] (H69AR cells + 2 uM doxorubicin) was -5.51% (inactive). The figures for the inhibition in assay [5] and in assay [6] were 5.71% (inactive) and -1.17% (inactive), respectively.

With `CC(=O)OCC(=O)[C@@]1(O)CC[C@H]2[C@@H]3CCC4=CC(=O)CC[C@]4(C)[C@H]3[C@@H](O)C[C@@]21C`, the viability in assay [1] was 101% (inactive); in assay [2], 74.1% (inactive); in assay [3], 100% (inactive); in assay [4] (setting [7]), 97.7%; in assay [4] (setting [8]) it was 100%. Moreover, the differential viability (reversal) in assay [4] (H69AR cells + 2 uM doxorubicin) was 2.38% (inactive). For the same compound, the values for the inhibition in assay [5] and in assay [6] were -4.29% (inactive) and -1.17% (inactive), respectively.

As to `Fc1ccccc1Cn1nnc2c(-n3ccnc3)ncnc21`, the viability in assay [1] was 115% (inactive); in assay [2], 99.9% (inactive); in assay [3], 92.3% (inactive); in assay [4] (setting [7]), 77.1%; in assay [4] (setting [8]), 92.3%. The differential viability (reversal) in assay [4] (H69AR cells + 2 uM doxorubicin) was 15.2% (inactive). Besides, the results for the inhibition in assay [5] and in assay [6] were -3.01% (inactive) and -3.71% (inactive), respectively.

For `O=C(NCc1ccco1)c1cc2sccc2n1Cc1ccccc1`, the viability is 131% (inactive) in assay [1]; 97.3% (inactive) in assay [2]; 71.2% (inactive) in assay [3]; 89.7% in assay [4] (setting [7]); 71.2% in assay [4] (setting [8]). Also, the differential viability (reversal) in assay [4] (H69AR cells + 2 uM doxorubicin) was -18.5% (inactive). The inhibition in assay [5] is 3.01% (inactive); in assay [6], 14.2% (inactive).

As for `O=C(Nc1nonc1NC(=O)C1CCCCC1)C1CCCCC1`, the viability in assay [1] was 111% (inactive); in assay [2] it was 84.7% (inactive); in assay [3], 89.9% (inactive); in assay [4] (setting [7]) it was 86.8%; in assay [4] (setting [8]), 89.9%. Further, in assay [4] (H69AR cells + 2 uM doxorubicin), the differential viability (reversal) is 3.04% (inactive). The inhibition is -10% (inactive) in assay [5] and 1.94% (inactive) in assay [6].

Consider `CCOCC(=O)Nc1c(C(=O)Nc2ccc(OC)cc2OC)oc2ccccc12`, for which the viability in assay [1] was 65.5% (inactive); in assay [2], 50.9% (inactive); in assay [3], 48% (active); in assay [4] (setting [7]) it was 48.3%; in assay [4] (setting [8]) it was 48%. Moreover, the differential viability (reversal) in assay [4] (H69AR cells + 2 uM doxorubicin) is -0.305% (inactive). The inhibition in assay [5] is -6.62% (inactive); in assay [6], -3.77% (inactive).

For `CCOC(=O)C1=C(C)NC(C)=C(C(=O)OC)C1c1cccc(Cl)c1Cl` (configuration not stated), the viability in assay [1] is 86% (inactive); in assay [2] it was 11.2% (active); in assay [3], 72% (inactive); in assay [4] (setting [7]), 67.1%; in assay [4] (setting [8]), 72%. In assay [4] (H69AR cells + 2 uM doxorubicin), the differential viability (reversal) was 4.92% (inactive). For the same compound, the figures for the inhibition in assay [5] and in assay [6] were 11.3% (inactive) and 13.2% (inactive), respectively.

Regarding `O=C(Nc1nnc(C2CCCC2)s1)C1CCN(S(=O)(=O)c2ccc(Cl)cc2)CC1`, the viability is 92% (inactive) in assay [1]; 94.4% (inactive) in assay [2]; 72.3% (inactive) in assay [3]; 68.5% in assay [4] (setting [7]); 72.3% in assay [4] (setting [8]). Also, in assay [4] (H69AR cells + 2 uM doxorubicin), the differential viability (reversal) was 3.83% (inactive). Besides, the figures for the inhibition in assay [5] and in assay [6] were -5.87% (inactive) and -5.64% (inactive), respectively.

As for `CN(C)CCCN1c2ccccc2CCc2ccc(Cl)cc21`, the viability in assay [1] was 78% (inactive); in assay [2] it was 5.55% (active); in assay [3], 65.2% (inactive); in assay [4] (setting [7]), 53.2%; in assay [4] (setting [8]), 65.2%. Further, the differential viability (reversal) in assay [4] (H69AR cells + 2 uM doxorubicin) was 12% (inactive). The inhibition was -0.26% (inactive) in assay [5] and 1.17% (inactive) in assay [6].

Take `Cc1ccc(CN2CCN(C(=O)C3CCC3)CC2)cc1`: the viability in assay [1] is 88% (inactive); in assay [2] it was 102% (inactive); in assay [3], 97% (inactive); in assay [4] (setting [7]), 92.9%; in assay [4] (setting [8]), 97%. Further, the differential viability (reversal) in assay [4] (H69AR cells + 2 uM doxorubicin) was 4.13% (inactive). In addition, the inhibition in assay [5] is -8.49% (inactive); in assay [6] it was 2.36% (inactive).

For the compound `CCOC(=O)c1[nH]c2ccc(F)cc2c1NC(=O)C(C)N1CCc2cc(OC)c(OC)cc2C1` (configuration not stated), the viability was 99% (inactive) in assay [1]; 57.9% (inactive) in assay [2]; 13.5% (active) in assay [3]; 68.7% in assay [4] (setting [7]); 13.5% in assay [4] (setting [8]). Moreover, the differential viability (reversal) in assay [4] (H69AR cells + 2 uM doxorubicin) was -55.2% (inactive). Further, the inhibition in assay [5] is -3.42% (inactive); in assay [6], 7.87% (inactive).
